For 13 compounds, GI50 and inhibition results are on record in ChEMBL document CHEMBL3352321, “Design and total synthesis of Mannich derivatives of marine natural product lamellarin D as cytotoxic agents” (2014).

The structures appear in SMILES notation. Calls of active or inactive are those of the source. The calls are words filed in the database; no cut-off is given here.

The subject of one test is HT-29. In words: Antiproliferative activity against human HT-29 cells assessed as growth inhibition after 72 hrs by MTT assay. To be noted: HT-29, 72 h. The class given is functional. In a few lines:
(§1)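 ATCC-sourced cells seeded at 4000 per well and left 12 h, then medium exchanged for fresh medium carrying graded compound concentrations for 72 h. MTT (5 mg/mL, 10 µl) added for 3 h, formazan dissolved in DMSO, absorbance read at 540 nm. GI50 taken from dose-response curve; mean ± SEM of three independent experiments.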
(In general: Tetrazolium assays rely on reduction of a dye to a coloured formazan, in cell work by metabolically active cells.)

The next test has as its system K562. In words: Antiproliferative activity against human K562 cells assessed as growth inhibition after 72 hrs by MTT assay. To be noted: K562, 72 h. In kind it is functional. In a few lines:
as §1

In a further test the test system is HepG2. As to the kind of experiment: Antiproliferative activity against human HepG2 cells assessed as growth inhibition after 72 hrs by MTT assay. The class given is functional. To be noted: HepG2, 72 h. The essentials: as §1
In another test the test system is MDA-MB-231. As to the kind of experiment: Antiproliferative activity against human MDA-MB-231 cells assessed as growth inhibition after 72 hrs by MTT assay. In kind it is functional. To be noted: MDA-MB-231, 72 h. The essentials:
as §1

Test [1] deals with T1, DNA topoisomerase (Bos taurus) (UniProt A0JN73).
T1 sequence (whole entry): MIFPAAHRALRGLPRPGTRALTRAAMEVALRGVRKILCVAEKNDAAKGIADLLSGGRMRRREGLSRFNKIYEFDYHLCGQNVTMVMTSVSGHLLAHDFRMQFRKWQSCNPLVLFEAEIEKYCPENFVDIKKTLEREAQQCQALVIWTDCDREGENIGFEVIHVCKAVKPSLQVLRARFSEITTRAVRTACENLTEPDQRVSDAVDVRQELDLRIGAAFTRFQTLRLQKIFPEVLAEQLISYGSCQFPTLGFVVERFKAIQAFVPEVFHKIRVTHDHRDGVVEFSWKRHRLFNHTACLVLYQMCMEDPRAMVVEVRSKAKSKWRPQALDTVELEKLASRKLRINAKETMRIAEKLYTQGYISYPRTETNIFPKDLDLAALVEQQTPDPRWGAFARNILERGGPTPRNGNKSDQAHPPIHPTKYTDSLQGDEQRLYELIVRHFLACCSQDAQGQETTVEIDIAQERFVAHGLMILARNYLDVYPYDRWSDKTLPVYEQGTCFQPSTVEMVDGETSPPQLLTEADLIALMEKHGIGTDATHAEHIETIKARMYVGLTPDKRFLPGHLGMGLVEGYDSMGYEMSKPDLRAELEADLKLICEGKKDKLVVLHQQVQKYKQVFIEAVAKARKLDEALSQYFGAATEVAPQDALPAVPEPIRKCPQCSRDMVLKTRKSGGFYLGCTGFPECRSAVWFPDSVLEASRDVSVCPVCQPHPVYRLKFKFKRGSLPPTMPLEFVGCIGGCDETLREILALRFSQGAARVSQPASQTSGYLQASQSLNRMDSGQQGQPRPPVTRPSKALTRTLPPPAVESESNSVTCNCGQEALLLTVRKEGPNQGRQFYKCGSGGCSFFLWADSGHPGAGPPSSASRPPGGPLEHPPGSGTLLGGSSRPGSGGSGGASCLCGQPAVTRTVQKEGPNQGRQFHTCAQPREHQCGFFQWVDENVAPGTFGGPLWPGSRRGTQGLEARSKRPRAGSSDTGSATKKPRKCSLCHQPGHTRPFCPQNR
As to the kind of experiment: Inhibition of calf thymus Topoisomerase 1-mediated relaxation of supercoiled pBR322 DNA at 100 uM after 30 mins by gel electrophoresis. The essentials:
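Supercoiled pBR322 DNA incubated with 1 unit calf thymus topoisomerase I, with or without compound at 100 µM, 30 min at 37 °C. Stopped with 10% SDS, run on 1% agarose gel, stained 15 min with DNA gel stain and imaged under UV. Controls without enzyme included.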

By GI50 is commonly meant the concentration at which growth is held to half of that of the control.

Take `COc1cc2c(cc1O)oc(=O)c1c2c(-c2cc(CN(C)C)c(O)c(OC)c2)c2c3cc(OC)c(O)cc3ccn21`: the GI50 came out at 6.41 µM in the test with HT-29, 1.85 µM in the test on K562, 30.1 µM in the test on HepG2 and 3.98 µM with MDA-MB-231. Besides, in test [1], the inhibition result is “inactive”.

As for `CCCN(CCC)Cc1c(O)c(OC)cc2c1oc(=O)c1c2c(-c2ccc(O)c(OC)c2)c2c3cc(OC)c(O)c(CN(C)C)c3ccn21`, the GI50 was determined as 2.83 µM in the test on HT-29, 7.16 µM with K562, 15.8 µM with HepG2 and 6.15 µM with MDA-MB-231. Besides, the inhibition entry in test [1] was “Active”.

Turning to `COc1cc(-c2c3c4cc(OC)c(O)c(CN5CCOCC5)c4oc(=O)c3n3ccc4cc(O)c(OC)cc4c23)ccc1O`, the GI50 in the test on HT-29 was found to be 2.64 µM; in the test on K562, 2.25 µM; in the test with HepG2, 3.69 µM; in the test with MDA-MB-231, 4.87 µM. Further, in test [1], the inhibition result was “Active”.

On to `COc1cc(-c2c3c4cc(OC)c(O)cc4oc(=O)c3n3ccc4c(CN5CCCCC5)c(O)c(OC)cc4c23)ccc1O`, for which the GI50 in the test on HT-29 worked out at 18.3 µM; in the test on K562, 9.94 µM; with HepG2, 21.3 µM; in the test with MDA-MB-231, 33.1 µM. The inhibition result in test [1] was “Active”.

For the compound `COc1cc(-c2c3c4cc(OC)c(O)cc4oc(=O)c3n3ccc4cc(O)c(OC)cc4c23)ccc1O` [LAMELLARIN D], the GI50 is 4.47 µM with HT-29, 0.08 µM in the test with K562, 0.09 µM with HepG2 and 0.32 µM with MDA-MB-231. Moreover, in test [1], the inhibition result was “Active”.

Turning to `CCCN(CCC)Cc1c(O)c(OC)cc2c1oc(=O)c1c2c(-c2ccc(O)c(OC)c2)c2c3cc(OC)c(O)cc3ccn21`, the GI50 was 2.92 µM with HT-29, 2.37 µM with K562, 6.83 µM in the test with HepG2 and 9.75 µM with MDA-MB-231. In addition, in test [1], the inhibition entry was “Active”.

In the case of `COc1cc(-c2c3c4cc(OC)c(O)cc4oc(=O)c3n3ccc4c(CN5CCOCC5)c(O)c(OC)cc4c23)ccc1O`, the GI50 was 13 µM in the test with HT-29, 2.84 µM with K562, 4.47 µM with HepG2 and 19.9 µM in the test with MDA-MB-231. Besides, the inhibition entry in test [1] is “Active”.

For `COc1cc(-c2c3c4cc(OC)c(O)c(CN(C)C)c4oc(=O)c3n3ccc4cc(O)c(OC)cc4c23)ccc1O`, the concentration for 50% growth inhibition (GI50) in the test with HT-29 stood at 5.46 µM; in the test on K562, 0.43 µM; in the test with HepG2, 2.63 µM; in the test on MDA-MB-231, 3.3 µM. Also, the inhibition result in test [1] was “inactive”.

For the compound `CCN(CC)Cc1c(O)c(OC)cc2c1oc(=O)c1c2c(-c2ccc(O)c(OC)c2)c2c3cc(OC)c(O)cc3ccn21`, the GI50 in the test with HT-29 was found to be 2.52 µM; in the test on K562 it was 1.04 µM; in the test with HepG2 it was 5.04 µM; with MDA-MB-231, 5.78 µM. In test [1], the inhibition entry is “Active”.

Take `COc1cc(-c2c3n(c4c(=O)oc5cc(O)c(OC)cc5c24)CCc2cc(O)c(OC)cc2-3)ccc1O`: the GI50 in the test with HT-29 came out at 40.8 µM; in the test with K562, 1.61 µM; in the test on HepG2, 2.14 µM; with MDA-MB-231, 17.9 µM. Besides, in test [1], the inhibition entry was “inactive”.

Take `COc1cc(-c2c3c4cc(OC)c(O)c(CN5CCCCC5)c4oc(=O)c3n3ccc4cc(O)c(OC)cc4c23)ccc1O`: the GI50 with HT-29 stood at 2.5 µM; in the test with K562 it was 1.95 µM; in the test on HepG2 it was 6.99 µM; in the test on MDA-MB-231 it was 7.25 µM. The inhibition result in test [1] was “Active”.

As for `COc1cc(-c2c3c4cc(OC)c(O)cc4oc(=O)c3n3ccc4c(CN(C)C)c(O)c(OC)cc4c23)ccc1O`, the GI50 in the test with HT-29 was determined as 15 µM; in the test with K562, 1.34 µM; in the test on HepG2 it was 6.37 µM; in the test with MDA-MB-231, 13.1 µM. For the same compound, the inhibition entry in test [1] was “Active”.

As for `COc1cc(-c2c3c4cc(OC)c(O)c(CN(C)C)c4oc(=O)c3n3ccc4c(CN(C)C)c(O)c(OC)cc4c23)ccc1O`, the GI50 in the test with HT-29 is 5.68 µM; in the test with K562, 9.62 µM; with HepG2, greater than 50 µM; in the test on MDA-MB-231, 9.89 µM. Also, the inhibition result in test [1] is “Active”.
